Results as given in ChEMBL document CHEMBL3102806, “1,2,4-Triazole/oxime hybrids as new strategy for nitric oxide donors: Synthesis, anti-inflammatory, ulceroginicity and antiproliferative activities” (Eur J Med Chem, 2014).

Tests used:
Format in all cases: functional
[1] = tested on: RPMI-8226; experiment: Growth inhibition of human RPMI8226 cells after 48 hrs by sulforhodamine B assay; settings: RPMI-8226, 48 h
In short: (§1)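 NCI 60-cell-line panel (nine tumour subpanels), five-dose format: 10-fold dilutions from 10^-4 to 10^-8 M, 48 h continuous exposure, SRB protein stain. Percent growth at each level is derived from time-zero, untreated control and treated absorbances. GI50 is the concentration where [(Ti−Tz)/(C−Tz)]×100 = 50. Values outside the tested range are reported as above or below the limit.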

[2] = tested on: T47D; experiment: Growth inhibition of human T47D cells after 48 hrs by sulforhodamine B assay
In short: (§2)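 NCI 60-cell-line panel, five-dose run at 10-fold dilutions from 10^-4 to 10^-8 M, 48 h continuous exposure. Viability by SRB protein stain. Percent growth is taken from time-zero, untreated-control and treated absorbances. GI50 is the concentration giving a 50% lower net protein increase than in control cells. TGI is taken at Ti = Tz, LC50 at a 50% loss of initial protein.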

[3] = tested on: PC-3; experiment: Growth inhibition of human PC3 cells after 48 hrs by sulforhodamine B assay; settings: PC-3, 48 h; in short: as §1
[4] = tested on: TK-10; experiment: Growth inhibition of human TK10 cells after 48 hrs by sulforhodamine B assay; settings: TK-10, 48 h; in short: as §2
[5] = Growth inhibition of human RXF393 cells after 48 hrs by sulforhodamine B assay; settings: RXF 393, 48 h; in short: as §1
[6] = tested on: CAKI-1; experiment: Growth inhibition of human CAKI-1 cells after 48 hrs by sulforhodamine B assay; settings: CAKI-1, 48 h
In short: (§3)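 NCI full ~60 cell line panel. Five 10-fold concentrations from 10^-4 to 10^-8 M, 48 h continuous exposure, SRB protein read-out. Time-zero, control and treated absorbances give percentage growth. GI50 is the concentration where [(Ti−Tz)/(C−Tz)]×100 = 50; TGI is where Ti = Tz; LC50 is where [(Ti−Tz)/Tz]×100 = −50.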

[7] = tested on: OVCAR-8; experiment: Growth inhibition of human OVCAR8 cells after 48 hrs by sulforhodamine B assay; settings: OVCAR-8, 48 h; in short: as §1
[8] = Growth inhibition of human OVCAR5 cells after 48 hrs by sulforhodamine B assay; settings: OVCAR-5, 48 h; in short: as §1
[9] = tested on: OVCAR-3; experiment: Growth inhibition of human OVCAR3 cells after 48 hrs by sulforhodamine B assay; settings: OVCAR-3, 48 h; in short: as §1
[10] = tested on: IGROV-1; experiment: Growth inhibition of human IGROV1 cells after 48 hrs by sulforhodamine B assay; settings: IGROV-1, 48 h; in short: as §3
[11] = tested on: SK-MEL-5; experiment: Growth inhibition of human SK-MEL-5 cells after 48 hrs by sulforhodamine B assay; settings: SK-MEL-5, 48 h; in short: as §2
[12] = tested on: SK-MEL-28; experiment: Growth inhibition of human SK-MEL-28 cells after 48 hrs by sulforhodamine B assay; settings: SK-MEL-28, 48 h; in short: as §2
[13] = tested on: Malme-3M; experiment: Growth inhibition of human MALME-3M cells after 48 hrs by sulforhodamine B assay; in short: as §1
[14] = tested on: LOX IMVI; experiment: Growth inhibition of human LOXIMVI cells after 48 hrs by sulforhodamine B assay; in short: as §1
[15] = tested on: SNB-19; experiment: Growth inhibition of human SNB19 cells after 48 hrs by sulforhodamine B assay; settings: SNB-19, 48 h; in short: as §2
[16] = tested on: SF-295; experiment: Growth inhibition of human SF295 cells after 48 hrs by sulforhodamine B assay; settings: SF-295, 48 h; in short: as §1
[17] = tested on: SW-620; experiment: Growth inhibition of human SW620 cells after 48 hrs by sulforhodamine B assay; settings: SW-620, 48 h; in short: as §2
[18] = tested on: KM12; experiment: Growth inhibition of human KM12 cells after 48 hrs by sulforhodamine B assay; settings: KM12, 48 h; in short: as §1
[19] = tested on: HCT-15; experiment: Growth inhibition of human HCT15 cells after 48 hrs by sulforhodamine B assay; settings: HCT-15, 48 h; in short: as §3
[20] = tested on: COLO 205; experiment: Growth inhibition of human COLO205 cells after 48 hrs by sulforhodamine B assay; settings: COLO 205, 48 h; in short: as §3
[21] = tested on: NCI-H522; experiment: Growth inhibition of human NCI-H522 cells after 48 hrs by sulforhodamine B assay; settings: NCI-H522, 48 h; in short: as §1
[22] = tested on: NCI-H460; experiment: Growth inhibition of human NCI-H460 cells after 48 hrs by sulforhodamine B assay; settings: NCI-H460, 48 h; in short: as §1
[23] = tested on: NCI-H322M; experiment: Growth inhibition of human NCI-H322M cells after 48 hrs by sulforhodamine B assay; in short: as §1
[24] = tested on: NCI-H23; experiment: Growth inhibition of human NCI-H23 cells after 48 hrs by sulforhodamine B assay; settings: NCI-H23, 48 h; in short: as §1
[25] = tested on: HOP-62; experiment: Growth inhibition of human HOP62 cells after 48 hrs by sulforhodamine B assay; settings: HOP-62, 48 h; in short: as §3
[26] = Growth inhibition of human HOP92 cells after 48 hrs by sulforhodamine B assay; settings: HOP-92, 48 h; in short: as §3
[27] = tested on: A549; experiment: Growth inhibition of human A549/ATCC cells after 48 hrs by sulforhodamine B assay; settings: A549, 48 h; in short: as §3
[28] = read-out: LC50 (the source's name)

In the case of `COc1ccc(-c2nnc(SCC(=O)Nc3ccc(/C(C)=N/O)cc3)n2-c2ccccc2)cc1OC`, the GI50 [1] is reported as > 100 µM, the TGI [1] is reported as > 100 µM and the CC50 [1, 28] is reported as > 100 µM. For the same compound, the GI50 [2] was 9.45 µM, the TGI [2] was > 100 µM and the CC50 [2, 28] was > 100 µM. The GI50 [3] was > 100 µM, the TGI [3] was > 100 µM and the CC50 [3, 28] was > 100 µM. The GI50 [4] was 11.3 µM, the TGI [4] was 52.7 µM and the CC50 [4, 28] was > 100 µM. The GI50 [5] was 2560 nM, the TGI [5] was 7.11 µM and the CC50 [5, 28] was > 100 µM. The GI50 [6] was > 100 µM, the TGI [6] was > 100 µM and the CC50 [6, 28] was > 100 µM. For the same compound, the GI50 [7] was 7.36 µM, the TGI [7] was > 100 µM and the CC50 [7, 28] was > 100 µM. For the same compound, the GI50 [8] was > 100 µM, the TGI [8] was > 100 µM and the CC50 [8, 28] was > 100 µM. The GI50 [9] was 7.87 µM, the TGI [9] was > 100 µM and the CC50 [9, 28] was > 100 µM. For the same compound, the GI50 [10] was 3.74 µM, the TGI [10] was 29.4 µM and the CC50 [10, 28] was > 100 µM. The GI50 [11] was > 100 µM, the TGI [11] was > 100 µM and the CC50 [11, 28] was > 100 µM. The GI50 [12] was > 100 µM, the TGI [12] was > 100 µM and the CC50 [12, 28] was > 100 µM. For the same compound, the GI50 [13] was 17.2 µM, the TGI [13] was > 100 µM and the CC50 [13, 28] was > 100 µM. The GI50 [14] was > 100 µM, the TGI [14] was > 100 µM and the CC50 [14, 28] was > 100 µM. The GI50 [15] was 6.43 µM, the TGI [15] was > 100 µM and the CC50 [15, 28] was > 100 µM. For the same compound, the GI50 [16] was 3.39 µM, the TGI [16] was 37.7 µM and the CC50 [16, 28] was > 100 µM. For the same compound, the GI50 [17] was > 100 µM, the TGI [17] was > 100 µM and the CC50 [17, 28] was > 100 µM. The GI50 [18] was > 100 µM, the TGI [18] was > 100 µM and the CC50 [18, 28] was > 100 µM. For the same compound, the GI50 [19] was > 100 µM, the TGI [19] was > 100 µM and the CC50 [19, 28] was > 100 µM. The GI50 [20] was > 100 µM, the TGI [20] was > 100 µM and the CC50 [20, 28] was > 100 µM. The GI50 [21] was 21.4 µM, the TGI [21] was > 100 µM and the CC50 [21, 28] was > 100 µM. The GI50 [22] was > 100 µM, the TGI [22] was > 100 µM and the CC50 [22, 28] was > 100 µM. For the same compound, the GI50 [23] was 4.41 µM, the TGI [23] was > 100 µM and the CC50 [23, 28] was > 100 µM. The GI50 [24] was 12.9 µM, the TGI [24] was > 100 µM and the CC50 [24, 28] was > 100 µM. The GI50 [25] was 2060 nM, the TGI [25] was 6.8 µM and the CC50 [25, 28] was > 100 µM. The GI50 [26] was 2120 nM, the TGI [26] was 6.42 µM and the CC50 [26, 28] was > 100 µM. The GI50 [27] was 9.73 µM, the TGI [27] was > 100 µM and the CC50 [27, 28] was > 100 µM.
